An excerpt weighted towards active compounds, which were near 2.7% of everything screened.
E-sel inducer – induces E-selectin expression in human endothelial cells | 0.37% of 260,000 active | HUVEC E-selectin immunofluorescence imaging; normalized: neutral wells 0, TNF-alpha wells 100 | activation, % at 7.58 µM;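 active means mean E-selectin-positive cell signal at least 10% of the positive control, reached in at least 60% of replicates, without over 20% cell loss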
Target sequence (P16581 whole entry, looked up): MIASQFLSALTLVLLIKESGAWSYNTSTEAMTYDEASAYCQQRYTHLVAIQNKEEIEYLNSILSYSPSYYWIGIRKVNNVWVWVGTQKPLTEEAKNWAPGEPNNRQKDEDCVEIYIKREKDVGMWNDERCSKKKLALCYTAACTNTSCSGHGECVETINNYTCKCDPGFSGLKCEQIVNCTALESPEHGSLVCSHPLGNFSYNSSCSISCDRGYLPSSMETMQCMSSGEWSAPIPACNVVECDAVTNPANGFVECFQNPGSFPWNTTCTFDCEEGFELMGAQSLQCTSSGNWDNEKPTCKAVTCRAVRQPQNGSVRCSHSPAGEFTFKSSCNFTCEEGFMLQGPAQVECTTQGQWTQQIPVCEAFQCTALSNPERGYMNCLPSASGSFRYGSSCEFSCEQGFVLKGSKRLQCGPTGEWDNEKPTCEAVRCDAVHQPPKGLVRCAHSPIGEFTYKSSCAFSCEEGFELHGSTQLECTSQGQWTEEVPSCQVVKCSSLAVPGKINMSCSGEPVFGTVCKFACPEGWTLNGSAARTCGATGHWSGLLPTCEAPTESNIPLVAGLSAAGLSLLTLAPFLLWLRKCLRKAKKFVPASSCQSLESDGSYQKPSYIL
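System: HUVEC, human umbilical vein endothelial cells; quantity: 3,000 cells/well; buffer or medium: EGM-2 medium, gelatin-coated wells; dosing: single-point compound dose; detection: immunofluorescence imaging; evaluation: % PE-positive cells; benchmarks: TNF-alpha, DMSO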
FGF22 binding – binders of recombinant human FGF22 by thermal shift; Q9HCT0; SYPRO orange fluorescence; percent of sucrose octasulfate shift, DMSO zero; activity (Tm shift, normalised), % at 9.99 µM; 1.5% of 340,000 active; AID 651658;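 active means mean Tm shift, scaled 0 neutral to 100 positive control, at about 1.3% or above, every replicate too, limit read from the data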
S100A4 MyoIIA – S100A4-myosin IIA interaction inhibition; P26447; S100A4/TAMRA-MyoIIA peptide fluorescence polarization; inhibition, % at 10.7 µM; 0.14% of 360,000 active; AID 652163;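 active means mean inhibition of at least 70% across replicates, with every replicate also reaching that level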
Target sequence (P26447 whole entry, looked up): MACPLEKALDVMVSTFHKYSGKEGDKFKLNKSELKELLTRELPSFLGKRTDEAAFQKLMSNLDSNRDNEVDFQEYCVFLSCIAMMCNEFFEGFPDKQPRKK
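incubation = readout 5 min after mixing, signal stable up to 60 min | system = S100A4 monomer protein | buffer or medium = HEPES pH 7.2 with CaCl2, KCl, NaCl, DTT, Triton | benchmarks = neutral control DMSO, positive control TFP | also added = fluorescent myosin IIA peptide, 5 nM | compound dosing = one concentration per compound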
Env fusion inh – inhibitors of HIV Env-mediated cell fusion; HeLa-JRFL Env/CEM21 cell fusion, luciferase; inhibition, % at 12.3 µM; 1.1% of 360,000 active;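 active means mean replicate inhibition score of at least 50 and every replicate individually at or above 50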;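 further: 0% = plate neutral controls and 100% = maraviroc near 300 nM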
F508del corr – CFTR F508del correction in bronchial cells | activity (quench increase), % at 7.58 µM | 0.36% of 350,000 active | AID 720511 | CFBE cells, YFP halide quenching; stimulated with forskolin plus potentiator P3; % fluorescence drop versus neutral controls;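 active means mean added fluorescence quench of at least 8% versus neutral control, with both replicates also reaching 8%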;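 further: cells transiently co-express mutant CFTR-F508del with the halide-sensitive YFP; corrector assay measuring rescue of mutant channel to the surface after 24 h compound exposure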
The depositor's hits bear a star; [ ] = remark or other dose.

Results for Cc1c(C(=O)N2CCN(S(=O)(=O)c3cc(F)ccc3F)CC2)oc2ccccc12 ?
E-sel inducer: 343.4*; FGF22 binding: 0.2; S100A4 MyoIIA: -3.3; Env fusion inh: 0.7; F508del corr: -1.0

What do the screens show for `Nc1nc(Cl)nc2c1ncn2C1CC(O)C(CO)O1` (stereo not given)?
E-sel inducer: 2.5; FGF22 binding: 0.0; S100A4 MyoIIA: 3.2; Env fusion inh: 15.6; F508del corr: 14.1*

Results for CS(=O)(=O)c1ccc(Cl)c(NC(=O)CN2CCCC2c2ccc3c(c2)OCCCO3)c1 (stereo not given) ?
E-sel inducer: 0.3; FGF22 binding: -0.1; S100A4 MyoIIA: -3.3; Env fusion inh: 61.3*; F508del corr: -1.4

Results for Cc1cn(-c2ccccc2)c(C)c1/C=N\Nc1nc(N2CCOCC2)nc(N2CCOCC2)n1 ?
E-sel inducer: 0.0; FGF22 binding: 43.1*; S100A4 MyoIIA: 0.4; Env fusion inh: 15.0; F508del corr: -0.2

How did COCC(=O)Nc1ccc2c(c1)[C@@H]1C[C@@H](CC(=O)NCc3ccccc3)O[C@H](CO)[C@@H]1O2 do in these assays?
E-sel inducer: -0.2; FGF22 binding: -0.2; S100A4 MyoIIA: -15.4; Env fusion inh: -17.7[16.7 µM]; F508del corr: -1.2

What do the screens show for `O=C(c1cnccn1)N1CC(=O)N2[C@@H](CO)[C@H](c3ccc(C#CC4CCCC4)cc3)[C@@H]2C1`?
E-sel inducer: 0.4; S100A4 MyoIIA: 4.8; F508del corr: -1.2

What do the screens show for `COCCOC(=O)C1=C(C)NC(SCC(=O)NC(C)(C)C)=C(C#N)C1c1ccco1` (stereo not given)?
FGF22 binding: 0.1; S100A4 MyoIIA: -44.5; Env fusion inh: 2.7; F508del corr: 2.4

How did O=C(CCCn1c(=S)[nH]c2cc3c(cc2c1=O)OCO3)NCCc1ccc(Cl)cc1 do in these assays?
E-sel inducer: 0.2; FGF22 binding: 43.3*; S100A4 MyoIIA: 3.0; Env fusion inh: -8.7; F508del corr: -0.1

How did O=C(NNS(=O)(=O)c1ccccc1)c1ccc(O)cc1 do in these assays?
FGF22 binding: 0.2; S100A4 MyoIIA: 3.7; F508del corr: -0.4

What do the screens show for `COc1ccc(S(=O)(=O)N2CC[C@H]3[C@H](CO)Nc4ccc(-c5cccc(C#N)c5)cc4[C@H]32)cc1`?
E-sel inducer: -0.2; FGF22 binding: -0.2; S100A4 MyoIIA: -43.0; F508del corr: 2.3

What do the screens show for `CC(C)OC(=O)CC(=O)CSc1nc2c(c(-c3cccs3)c1C#N)CCC2`?
FGF22 binding: 43.9*; S100A4 MyoIIA: -9.3; Env fusion inh: 1.2; F508del corr: -1.6

What do the screens show for `O=C(Nc1ccc(-c2ccccc2)cc1)[C@@H]1[C@@H](CO)[C@@H]2Cn3c(cccc3=O)[C@H]1N2Cc1ccccc1`?
E-sel inducer: -1.6; FGF22 binding: -0.1; S100A4 MyoIIA: 1.2; F508del corr: 0.4

How did CCCCOc1ccc(Nc2cc(Cl)ccc2C(=O)O)cn1 do in these assays?
FGF22 binding: 0.0; S100A4 MyoIIA: -11.3; Env fusion inh: 62.8*; F508del corr: -4.0

How did COc1ccc(NC(=O)Nc2ccc3c(c2)N(C)C(=O)CS3)cc1OC do in these assays?
FGF22 binding: -0.2; S100A4 MyoIIA: -11.2; Env fusion inh: -18.8; F508del corr: -3.4

Results for O=C(O)C1C(c2ccccc2)=C1c1ccc(Br)cc1 (stereo not given) ?
E-sel inducer: 0.3; FGF22 binding: 43.1*; S100A4 MyoIIA: -2.3; Env fusion inh: -1.0; F508del corr: -2.8

How did CC(=O)N1CCN(Cc2nc(-c3cccc(Cl)c3)no2)CC1 do in these assays?
E-sel inducer: 1.0; FGF22 binding: 43.1*; S100A4 MyoIIA: 0.0; Env fusion inh: -5.8; F508del corr: -0.2

What do the screens show for `CC(C)(C)c1cc(N)n2nc(C(C)(C)C)cc2n1`?
FGF22 binding: 43.9*; S100A4 MyoIIA: -3.6; Env fusion inh: -0.2; F508del corr: -3.7

How did C[C@H]1CCCCO[C@@H](CN(C)Cc2ccccc2)[C@@H](C)CN([C@@H](C)CO)C(=O)c2cc(NC(=O)Nc3cccc4ccccc34)ccc2O1 do in these assays?
FGF22 binding: -0.2; S100A4 MyoIIA: 4.4; Env fusion inh: 109.9*[16.7 µM]; F508del corr: 2.9

What do the screens show for `CSc1ccccc1OCc1cc(C(=O)NCCN2CCCc3ccccc32)no1`?
FGF22 binding: -0.2; S100A4 MyoIIA: 95.2*; Env fusion inh: 13.6; F508del corr: -1.1

How did CCC(=O)N(C)C[C@H]1Oc2cc(C#CC3CC3)ccc2S(=O)(=O)N([C@@H](C)CO)C[C@H]1C do in these assays?
E-sel inducer: 0.4; FGF22 binding: -0.2; S100A4 MyoIIA: 0.1; Env fusion inh: 17.9[16.7 µM]; F508del corr: 1.7

What do the screens show for `Cc1noc(C)c1S(=O)(=O)Nc1ccc2c(c1)C(=O)N([C@@H](C)CO)C[C@H](C)[C@@H](CN(C)C(=O)Nc1ccc(F)cc1)O2`?
E-sel inducer: 0.2; Env fusion inh: -0.6[16.7 µM]; F508del corr: -0.4

What do the screens show for `COc1ccc(S(=O)(=O)N(C)C[C@@H]2Oc3ccc(NC(=O)NC(C)C)cc3C(=O)N([C@@H](C)CO)C[C@H]2C)cc1`?
E-sel inducer: 0.0; Env fusion inh: 4.1[16.7 µM]; F508del corr: 0.3

What do the screens show for `O=C(C[C@H]1C[C@@H]2c3cc(NC(=O)C4CCC4)ccc3O[C@@H]2[C@@H](CO)O1)NCc1ccc2c(c1)OCO2`?
E-sel inducer: 0.2; FGF22 binding: -0.2; S100A4 MyoIIA: -90.8; Env fusion inh: 85.8*[16.7 µM]; F508del corr: -2.5

Results for COc1ccc(C(=O)NNC(=O)CSc2nnc(C)n2CC2CCCO2)cc1 (stereo not given) ?
FGF22 binding: 43.5*; S100A4 MyoIIA: 2.1; Env fusion inh: 8.3; F508del corr: 4.1

Results for Cc1ccc(S(=O)(=O)N2C[C@@H]3CCCC[C@@H]3[C@@H](C)[C@H]2c2cn(Cc3ccccc3)c3ncccc23)cc1 ?
E-sel inducer: 0.0; FGF22 binding: -0.2; S100A4 MyoIIA: 1.3; Env fusion inh: 70.5*; F508del corr: 1.8

How did O=[N+]([O-])c1ccc(Oc2ccc(/C=N/O)cc2)nc1 do in these assays?
FGF22 binding: 42.9*; S100A4 MyoIIA: -0.8; Env fusion inh: -8.8; F508del corr: -0.6

Results for COc1cccc(NC(=O)CCC(=O)Nc2cccc(OC)c2)c1 ?
E-sel inducer: 0.0; Env fusion inh: 9.1

Results for COc1ccc([N+](=O)[O-])cc1N(CC(=O)Nc1ccccc1C(=O)N1CCCC1)S(C)(=O)=O ?
E-sel inducer: -0.5; FGF22 binding: 43.5*; S100A4 MyoIIA: 5.3; Env fusion inh: 14.1; F508del corr: 1.5

What do the screens show for `C[C@H]1CN([C@@H](C)CO)S(=O)(=O)c2ccc(C3=CCCCC3)cc2O[C@H]1CN(C)S(=O)(=O)c1ccc(F)cc1`?
E-sel inducer: 0.5; FGF22 binding: -0.8; S100A4 MyoIIA: 6.6; Env fusion inh: 40.5[16.7 µM]; F508del corr: 0.6

Results for COc1ccc(OCC(=O)Nc2ccc3oc(-c4ccncc4)nc3c2)cc1 ?
E-sel inducer: -0.1; FGF22 binding: 0.4; S100A4 MyoIIA: -2.1; Env fusion inh: 13.0; F508del corr: -5.2

Results for O=C(c1cccc(C(F)(F)F)c1)N1CCc2c([nH]c3ccccc23)C1C(F)(F)F (stereo not given) ?
FGF22 binding: 0.1; S100A4 MyoIIA: 0.7; Env fusion inh: 85.6*; F508del corr: -3.2

Results for CCN1CCN(Cc2ccc(NC(=O)c3cc(NC(=O)N4CCNC4=O)cc(OC)c3)cc2C(F)(F)F)CC1 ?
E-sel inducer: 0.0; FGF22 binding: 0.0; S100A4 MyoIIA: -10.3; Env fusion inh: -26.7; F508del corr: 6.2

Results for CCS(=O)(=O)Nc1ccc2c(c1)C(=O)N(C)C[C@@H](OC)[C@@H](C)CN(C(=O)NC(C)C)[C@H](C)CO2 ?
E-sel inducer: -0.1; FGF22 binding: -0.4; S100A4 MyoIIA: -0.5; F508del corr: 2.2
